Measurements published in ChEMBL document CHEMBL4680287, “Ibrexafungerp: An orally active β-1,3-glucan synthesis inhibitor” (Bioorg Med Chem Lett, 2021).
Values after ≈ are worked out from the molar mass of the structure shown.

Key:
[1] = Inhibition of beta-1,3-glucan synthase in Candida albicans MY1055 microsomal membrane assessed as inhibition of TCA-insoluble material formation using UDP-[3H]-glucose as substrate incubated for 2 hrs in presence of GTP by radioactivity-based assay; assay type: microsomes, Microsome
Method in brief: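 GS IC50 measured using Candida albicans MY1055 microsomal membrane fragments as the enzyme source.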

Candida albicans [2] = assay: Antifungal activity against Candida albicans MY1055 infected in DBA/2 mouse model of disseminated candidiasis assessed as reduction in fungal burden in kidney by measuring log change in colony forming units at 25 mg/kg, po bid for 7 days by TOKA; assay type: functional; conditions: time 7 day
Method in brief: (§1)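 Murine disseminated candidiasis model (TOKA) in mice challenged with C. albicans MY1055 at 2.44 x 10^4 CFU/mouse. Dosed PO, or IP where stated. Kidneys collected aseptically 7 days after challenge and CFUs/g counted. Change in log CFU/g is relative to sham-treated controls; significance by two-tailed t test. Clearance is the percentage of kidneys below the detection limit.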

Candida albicans [3] = assay: Antifungal activity against Candida albicans MY1055 infected in DBA/2 mouse model of disseminated candidiasis assessed as reduction in fungal burden in kidney by measuring log change in colony forming units at 6.25 mg/kg, po bid for 7 days by TOKA; assay type: functional; conditions: time 7 day; method in brief: as §1
Candida albicans [4] = assay: Antifungal activity against Candida albicans MY1055 assessed as fungal growth inhibition measured after 24 hrs in presence of 50% mouse serum by liquid microdilution method; assay type: functional
Method in brief: (§2)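 Broth microdilution per CLSI protocols in RPMI medium. Read-out is the MIC, the lowest concentration completely inhibiting fungal growth. Run without serum and with added serum.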

[5] = Dose normalized AUC in po dosed mouse; assay type: ADME, organism-based; conditions: in vivo
Candida albicans [6] = assay: Antifungal activity against Candida albicans MY1055 infected in DBA/2 mouse model of disseminated candidiasis assessed as reduction in fungal burden in kidney by measuring log change in colony forming units at 12.5 mg/kg, po bid for 7 days by TOKA; assay type: functional; conditions: time 7 day; method in brief: as §1
Candida albicans [7] = assay: Antifungal activity against Candida albicans MY1055 assessed as fungal growth inhibition measured after 24 hrs by liquid microdilution method; assay type: functional; method in brief: as §2
Aspergillus fumigatus = assay: Antifungal activity against Aspergillus fumigatus MF5668 assessed inhibition of fungal growth by measuring morphological changes measured after 24 hrs by microscopy; assay type: functional; conditions: read-out: MEC
Method in brief: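 Microdilution per CLSI protocols in RPMI medium. Read-out is the minimum effective concentration (MEC). Run without serum and with 50% human serum.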

[8] = Oral bioavailability in mouse; assay type: ADME, organism-based; conditions: in vivo
Method in brief: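 Oral bioavailability calculated as oral AUC normalized to the IV dose, divided by the IV AUC.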

Structure (SMILES)	IC50 [1]	Activity (Candida albicans [2])	Activity (Candida albicans [3])	MIC (Candida albicans [4])	AUC/dose [5]	Activity (Candida albicans [6])	MIC (Candida albicans [7])	minimal effective concentration (Aspergillus fumigatus)	bioavailability [8]
CN[C@@](C)(CO[C@H]1[C@H](n2ncnc2-c2ccncc2)C[C@@]23COC[C@]1(C)[C@@H]2CC[C@H]1C3=CC[C@@]2(C)[C@H](C(=O)O)[C@@](C)([C@H](C)C(C)C)CC[C@]12C)C(C)(C)C	0.002 µg/mL	-4.2 deltalog10CFU	-1.7 deltalog10CFU	1 µg/mL	0.62 µM·kg·h/mg	-3.2 deltalog10CFU	0.03 µg/mL (≈ 0.0403 µM)	0.008 µg/mL	–
CC(C)[C@@H](C)[C@@]1(C)CC[C@]2(C)[C@H]3CC[C@@H]4[C@@]5(COC[C@@]4(C)[C@@H](OC[C@](C)(N)C(C)C)[C@H](n4ncnc4-c4cccnn4)C5)C3=CC[C@@]2(C)[C@@H]1C(=O)O	0.005 µg/mL	–	–	2 µg/mL	–	–	< 0.03 µg/mL	< 0.03 µg/mL	–
COc1cccc(-c2ncnn2[C@@H]2C[C@@]34COC[C@](C)([C@@H]3CC[C@H]3C4=CC[C@@]4(C)[C@H](C(=O)O)[C@@](C)([C@H](C)C(C)C)CC[C@]34C)[C@H]2OC[C@](C)(N)C(C)C)c1	0.011 µg/mL	–	–	32 µg/mL	–	–	0.25 µg/mL (≈ 0.336 µM)	< 0.03 µg/mL	–
CC(C)[C@@H](C)[C@@]1(C)CC[C@]2(C)[C@H]3CC[C@@H]4[C@@]5(COC[C@@]4(C)[C@@H](OC[C@](C)(N)c4ccccc4)[C@H](n4ncnc4-c4ccncc4)C5)C3=CC[C@@]2(C)[C@@H]1C(=O)O	0.006 µg/mL	-2.6 deltalog10CFU	-0.5 deltalog10CFU	4 µg/mL	–	-1.5 deltalog10CFU	0.25 µg/mL (≈ 0.333 µM)	0.125 µg/mL	–
CC(C)[C@@H](C)[C@@]1(C)CC[C@]2(C)[C@H]3CC[C@@H]4[C@@]5(COC[C@@]4(C)[C@@H](OC[C@](C)(N)C(C)C)[C@H](n4cncn4)C5)C3=CC[C@@]2(C)[C@@H]1C(=O)O	0.007 µg/mL	–	–	4 µg/mL	–	–	0.25 µg/mL (≈ 0.391 µM)	< 0.03 µg/mL	–
CC(C)[C@@H](C)[C@@]1(C)CC[C@]2(C)[C@H]3CC[C@@H]4[C@@]5(COC[C@@]4(C)[C@@H](OC[C@](C)(N)C(C)C)[C@H](n4ncnc4-c4cncnc4)C5)C3=CC[C@@]2(C)[C@@H]1C(=O)O	0.006 µg/mL	-3 deltalog10CFU	-2.1 deltalog10CFU	1 µg/mL	0.33 µM·kg·h/mg	-3 deltalog10CFU	0.06 µg/mL (≈ 0.0837 µM)	< 0.03 µg/mL	26%
CC(C)[C@@H](C)[C@@]1(C)CC[C@]2(C)[C@H]3CC[C@@H]4[C@@]5(COC[C@@]4(C)[C@@H](OC[C@](C)(N)C(C)C)[C@H](n4ncnc4C4CC4)C5)C3=CC[C@@]2(C)[C@@H]1C(=O)O	0.006 µg/mL	–	–	16 µg/mL	–	–	0.125 µg/mL (≈ 0.184 µM)	0.008 µg/mL	–
CC(C)[C@@H](C)[C@@]1(C)CC[C@]2(C)[C@H]3CC[C@@H]4[C@@]5(COC[C@@]4(C)[C@@H](OC[C@H](N)C(C)(C)C)[C@H](n4ncnc4-c4ccncc4)C5)C3=CC[C@@]2(C)[C@@H]1C(=O)O	0.007 µg/mL	-2.6 deltalog10CFU	-1 deltalog10CFU	2 µg/mL	–	-2.4 deltalog10CFU	0.25 µg/mL (≈ 0.349 µM)	< 0.03 µg/mL	–
CC(C)[C@@H](C)[C@@]1(C)CC[C@]2(C)[C@H]3CC[C@@H]4[C@@]5(COC[C@@]4(C)[C@@H](OC[C@](C)(N)C(C)C)[C@H](n4ncnc4-c4ccnnc4)C5)C3=CC[C@@]2(C)[C@@H]1C(=O)O	0.002 µg/mL	-2.6 deltalog10CFU	-1.2 deltalog10CFU	1 µg/mL	0.23 µM·kg·h/mg	-1.2 deltalog10CFU	0.125 µg/mL (≈ 0.174 µM)	< 0.03 µg/mL	29%
CC(C)[C@@H](C)[C@@]1(C)CC[C@]2(C)[C@H]3CC[C@@H]4[C@@]5(COC[C@@]4(C)[C@@H](OC[C@](C)(N)C(C)C)[C@H](n4ncnc4-c4ccc(F)cc4)C5)C3=CC[C@@]2(C)[C@@H]1C(=O)O	0.011 µg/mL	–	–	8 µg/mL	–	–	0.25 µg/mL (≈ 0.341 µM)	< 0.03 µg/mL	–
CC(C)[C@@H](C)[C@@]1(C)CC[C@]2(C)[C@H]3CC[C@@H]4[C@@]5(COC[C@@]4(C)[C@@H](OC[C@](C)(N)C(C)C)[C@H](n4ncnc4-c4cccc(F)c4)C5)C3=CC[C@@]2(C)[C@@H]1C(=O)O	0.011 µg/mL	–	–	8 µg/mL	–	–	0.25 µg/mL (≈ 0.341 µM)	< 0.03 µg/mL	–
CC(C)[C@@H](C)[C@@]1(C)CC[C@]2(C)[C@H]3CC[C@@H]4[C@@]5(COC[C@@]4(C)[C@@H](OC[C@](C)(N)C(C)C)[C@H](n4ncnc4-c4ncccn4)C5)C3=CC[C@@]2(C)[C@@H]1C(=O)O	0.004 µg/mL	–	–	8 µg/mL	–	–	0.25 µg/mL (≈ 0.349 µM)	< 0.03 µg/mL	–
COc1cc(-c2ncnn2[C@@H]2C[C@@]34COC[C@](C)([C@@H]3CC[C@H]3C4=CC[C@@]4(C)[C@H](C(=O)O)[C@@](C)([C@H](C)C(C)C)CC[C@]34C)[C@H]2OC[C@](C)(N)C(C)C)ccn1	0.008 µg/mL	–	–	4 µg/mL	–	–	0.25 µg/mL (≈ 0.335 µM)	< 0.03 µg/mL	–
CCC(N)(CC)CO[C@H]1[C@H](n2ncnc2-c2ccncc2)C[C@@]23COC[C@]1(C)[C@@H]2CC[C@H]1C3=CC[C@@]2(C)[C@H](C(=O)O)[C@@](C)([C@H](C)C(C)C)CC[C@]12C	0.001 µg/mL	-3.3 deltalog10CFU	-1.3 deltalog10CFU	1 µg/mL	–	-2.3 deltalog10CFU	0.06 µg/mL (≈ 0.0838 µM)	< 0.03 µg/mL	–
CC(C)[C@@H](C)[C@@]1(C)CC[C@]2(C)[C@H]3CC[C@@H]4[C@@]5(COC[C@@]4(C)[C@@H](OC[C@](C)(N)C(C)C)[C@H](n4ncnc4-c4cnccn4)C5)C3=CC[C@@]2(C)[C@@H]1C(=O)O	0.004 µg/mL	–	–	4 µg/mL	–	–	0.5 µg/mL (≈ 0.697 µM)	< 0.03 µg/mL	–
COc1ccc(-c2ncnn2[C@@H]2C[C@@]34COC[C@](C)([C@@H]3CC[C@H]3C4=CC[C@@]4(C)[C@H](C(=O)O)[C@@](C)([C@H](C)C(C)C)CC[C@]34C)[C@H]2OC[C@](C)(N)C(C)C)cc1	0.015 µg/mL	–	–	8 µg/mL	–	–	0.5 µg/mL (≈ 0.671 µM)	< 0.03 µg/mL	–
CCc1ncnn1[C@@H]1C[C@@]23COC[C@](C)([C@@H]2CC[C@H]2C3=CC[C@@]3(C)[C@H](C(=O)O)[C@@](C)([C@H](C)C(C)C)CC[C@]23C)[C@H]1OC[C@](C)(N)C(C)C	0.01 µg/mL	–	–	8 µg/mL	–	–	0.25 µg/mL (≈ 0.375 µM)	< 0.03 µg/mL	–
CN[C@@](C)(CO[C@H]1[C@H](n2ncnc2-c2ccccn2)C[C@@]23COC[C@]1(C)[C@@H]2CC[C@H]1C3=CC[C@@]2(C)[C@H](C(=O)O)[C@@](C)([C@H](C)C(C)C)CC[C@]12C)C(C)C	0.003 µg/mL	–	–	16 µg/mL	–	–	0.25 µg/mL (≈ 0.342 µM)	< 0.03 µg/mL	–
CCCc1ncnn1[C@@H]1C[C@@]23COC[C@](C)([C@@H]2CC[C@H]2C3=CC[C@@]3(C)[C@H](C(=O)O)[C@@](C)([C@H](C)C(C)C)CC[C@]23C)[C@H]1OC[C@](C)(N)C(C)C	0.003 µg/mL	–	–	16 µg/mL	–	–	8 µg/mL (≈ 11.7 µM)	< 0.03 µg/mL	–
CC(C)[C@@H](C)[C@@]1(C)CC[C@]2(C)[C@H]3CC[C@@H]4[C@@]5(COC[C@@]4(C)[C@@H](OC[C@](C)(N)C(C)C)[C@H](n4ncnc4-c4ccncn4)C5)C3=CC[C@@]2(C)[C@@H]1C(=O)O	0.005 µg/mL	–	–	4 µg/mL	2.38 µM·kg·h/mg	–	< 0.03 µg/mL	< 0.03 µg/mL	43%
CC(C)[C@@H](C)[C@@]1(C)CC[C@]2(C)[C@H]3CC[C@@H]4[C@@]5(COC[C@@]4(C)[C@@H](OC[C@](C)(N)C(C)C)[C@H](n4ncnc4-c4ccccc4F)C5)C3=CC[C@@]2(C)[C@@H]1C(=O)O	–	–	–	8 µg/mL	–	–	0.5 µg/mL (≈ 0.682 µM)	< 0.03 µg/mL	–
Cc1ncnn1[C@@H]1C[C@@]23COC[C@](C)([C@@H]2CC[C@H]2C3=CC[C@@]3(C)[C@H](C(=O)O)[C@@](C)([C@H](C)C(C)C)CC[C@]23C)[C@H]1OC[C@](C)(N)C(C)C	0.005 µg/mL	–	–	4 µg/mL	–	–	0.25 µg/mL (≈ 0.383 µM)	0.03 µg/mL	–
